For data set [1], the system named is Mus musculus. The experiment in a line: Antiarthritic activity in DBA/1J mouse collagen-induced arthritis model assessed as reduction in paw thickness at 30 mg/kg, ip administered every morning for 1 week measured during compound dosing. Type of data set: functional, organism-based. The method, boiled down: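 Collagen type II-induced arthritis in mice, treated at 30 mg/kg versus vehicle. Clinical arthritis score and paw swelling were followed over time from the start of treatment until the end of the experiment.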

For data set [2], the system named is HEL. The experiment in a line: Cell cycle arrest in human HEL cells at 5 to 1000 nM after 24 hrs by propidium iodide staining-based flow cytometric method. Type of data set: functional. (In general: Flow cytometry measures light scatter and fluorescence of single cells or particles in a stream.)
A short description of data set [3]: Inhibition of class 1 HDAC in human MV4-11 cells assessed as induction of histone hyperacetylation at 50 nM to 10 uM after 24 hrs by Western blot method. The data set is classed as cell-based. The settings on record: 0.05 µM. The gist of the method:
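MV4-11 cells were exposed to the inhibitor, from 5 nM to 10 µM for 24 h or at 50 nM for 10 min to 48 h. Lysates were immunoblotted for acetylated tubulin, acetylated histone H3 and HDAC6. Acetyl-tubulin was quantified by densitometry normalised to HSP90. MS-275 at 5 µM for 24 h was the comparator. Blots are representative of at least two independent experiments.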
On the technique in general: A western blot detects proteins with antibodies after separation by electrophoresis.

Data set [4] has as its target Histone deacetylase 4 (Homo sapiens, UniProt P56524). The experiment in a line: Inhibition of recombinant human C-terminal GST-tagged HDAC4 expressed in baculovirus-infected insect cells using Boc-Lys(TFA)-AMC as substrate by fluorimeter.
Data set [5] addresses T1, Protein deacetylase HDAC6 (Homo sapiens) (UniProt Q9UBN7).
T1 sequence (whole entry): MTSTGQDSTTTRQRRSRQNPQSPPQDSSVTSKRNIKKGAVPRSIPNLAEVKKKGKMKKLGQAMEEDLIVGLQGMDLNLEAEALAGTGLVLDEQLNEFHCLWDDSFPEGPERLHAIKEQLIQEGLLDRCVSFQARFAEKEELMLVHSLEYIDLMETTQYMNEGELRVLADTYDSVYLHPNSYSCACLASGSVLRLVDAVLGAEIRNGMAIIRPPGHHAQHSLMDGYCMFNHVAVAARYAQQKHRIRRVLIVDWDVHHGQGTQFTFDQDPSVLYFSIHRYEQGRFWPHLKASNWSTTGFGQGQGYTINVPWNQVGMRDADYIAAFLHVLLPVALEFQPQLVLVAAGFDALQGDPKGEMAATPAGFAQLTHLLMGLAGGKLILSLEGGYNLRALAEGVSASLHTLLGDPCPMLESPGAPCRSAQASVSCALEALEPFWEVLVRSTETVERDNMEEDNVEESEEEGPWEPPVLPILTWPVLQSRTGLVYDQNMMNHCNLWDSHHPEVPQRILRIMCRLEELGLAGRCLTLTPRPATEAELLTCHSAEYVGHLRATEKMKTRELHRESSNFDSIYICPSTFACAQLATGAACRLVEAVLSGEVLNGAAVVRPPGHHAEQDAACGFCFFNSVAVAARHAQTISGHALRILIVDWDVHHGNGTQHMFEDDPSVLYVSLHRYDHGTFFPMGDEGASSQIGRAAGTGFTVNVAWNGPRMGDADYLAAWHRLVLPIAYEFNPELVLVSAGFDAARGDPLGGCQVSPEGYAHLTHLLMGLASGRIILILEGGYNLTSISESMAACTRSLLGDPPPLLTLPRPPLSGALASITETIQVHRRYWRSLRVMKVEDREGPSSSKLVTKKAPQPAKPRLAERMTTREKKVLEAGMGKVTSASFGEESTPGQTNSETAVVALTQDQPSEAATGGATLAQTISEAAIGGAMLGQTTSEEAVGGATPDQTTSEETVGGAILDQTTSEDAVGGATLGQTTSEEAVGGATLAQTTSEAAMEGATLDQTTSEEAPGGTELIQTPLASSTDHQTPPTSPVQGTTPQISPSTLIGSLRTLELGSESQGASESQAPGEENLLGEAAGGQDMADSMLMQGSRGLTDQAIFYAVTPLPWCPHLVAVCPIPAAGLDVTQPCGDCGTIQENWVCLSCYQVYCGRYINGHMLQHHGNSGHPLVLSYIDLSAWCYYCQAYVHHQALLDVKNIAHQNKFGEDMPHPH
Particulars: 5 to 1000 nM.

The test system of data set [6] is Mus musculus. The experiment in a line: Antiarthritic activity in DBA/1J mouse collagen-induced arthritis model assessed as decrease in histological scores at 30 mg/kg, ip administered every morning for 12 to 14 days measured during compound dosing relative to vehicle-treated control. The data set is classed as functional. Further details: scale not given: the % may be the effect or the level left. The gist of the method: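 Collagen type II-induced arthritis in mice, treated at 30 mg/kg versus vehicle. Arthritic paws were assessed histologically for synovial inflammation, cellular invasion, cartilage degradation and bone erosion.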

The target of data set [7] is T1, Protein deacetylase HDAC6 (Homo sapiens). The settings on record: 5 to 1000 nM. The source holds these as a separate data set.
In data set [8] the target is T2, Polyamine deacetylase HDAC10 (Homo sapiens, UniProt Q969S8).
T2 sequence (Q969S8 whole entry): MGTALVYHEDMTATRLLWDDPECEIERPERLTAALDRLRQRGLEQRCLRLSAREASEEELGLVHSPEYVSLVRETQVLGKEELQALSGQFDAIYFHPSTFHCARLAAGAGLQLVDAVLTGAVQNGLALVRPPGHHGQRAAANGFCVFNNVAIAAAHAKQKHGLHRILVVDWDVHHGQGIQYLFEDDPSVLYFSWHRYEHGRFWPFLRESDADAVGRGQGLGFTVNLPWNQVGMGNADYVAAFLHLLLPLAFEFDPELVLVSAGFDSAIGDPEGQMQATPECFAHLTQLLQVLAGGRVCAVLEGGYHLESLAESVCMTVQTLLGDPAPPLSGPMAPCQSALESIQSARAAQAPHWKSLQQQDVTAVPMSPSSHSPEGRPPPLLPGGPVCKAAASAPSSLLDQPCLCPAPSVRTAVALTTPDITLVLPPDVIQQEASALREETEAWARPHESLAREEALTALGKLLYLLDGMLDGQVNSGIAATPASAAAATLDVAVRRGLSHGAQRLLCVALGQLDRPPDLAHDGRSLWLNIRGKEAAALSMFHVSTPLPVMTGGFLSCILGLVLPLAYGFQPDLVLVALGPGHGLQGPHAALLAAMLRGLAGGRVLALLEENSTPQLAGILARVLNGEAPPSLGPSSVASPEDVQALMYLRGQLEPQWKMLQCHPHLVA
The data set is described as follows: Inhibition of recombinant human HDAC10 expressed in baculovirus-infected insect cells using fluorogenic peptide RHKKAc as substrate by fluorimeter.

The target in data set [9] is Histone deacetylase 1 (Homo sapiens, UniProt Q13547). The experiment in a line: Inhibition of recombinant human C-terminal FLAG/His-tagged HDAC1 expressed in baculovirus-infected Sf21 insect cells using RHKK(Ac)AMC as substrate after 60 mins by fluorimeter.
The subject of data set [10] is Mus musculus. The data set is described as follows: Toxicity in DBA/1J mouse collagen-induced arthritis model assessed as effect on red blood cell count at 30 mg/kg, ip administered every morning for 12 to 14 days measured post last dose relative to vehicle-treated control. Type of data set: organism-based. The settings on record: in vivo.
The target in data set [11] is T1, Protein deacetylase HDAC6 (Homo sapiens). The settings on record: 5 to 1000 nM. This is another data set of the same source.

Calls of active or inactive are those of the source. No cut-off for these calls is given here.

Chain of Histone deacetylase 1 (Q13547 whole entry): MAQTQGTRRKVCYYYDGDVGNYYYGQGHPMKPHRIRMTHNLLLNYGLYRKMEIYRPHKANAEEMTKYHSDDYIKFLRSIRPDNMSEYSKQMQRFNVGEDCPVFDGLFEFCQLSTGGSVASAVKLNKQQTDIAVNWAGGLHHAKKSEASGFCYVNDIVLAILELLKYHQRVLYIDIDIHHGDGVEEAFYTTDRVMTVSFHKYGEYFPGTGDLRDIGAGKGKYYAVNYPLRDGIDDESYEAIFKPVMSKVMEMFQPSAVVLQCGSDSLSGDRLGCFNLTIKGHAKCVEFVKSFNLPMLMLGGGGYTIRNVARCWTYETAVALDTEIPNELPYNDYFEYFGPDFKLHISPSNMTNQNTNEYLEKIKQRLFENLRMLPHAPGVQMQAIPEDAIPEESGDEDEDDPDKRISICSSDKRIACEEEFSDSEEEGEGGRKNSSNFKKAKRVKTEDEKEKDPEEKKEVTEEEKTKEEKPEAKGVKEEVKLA
Chain of Histone deacetylase 4 (P56524 whole entry): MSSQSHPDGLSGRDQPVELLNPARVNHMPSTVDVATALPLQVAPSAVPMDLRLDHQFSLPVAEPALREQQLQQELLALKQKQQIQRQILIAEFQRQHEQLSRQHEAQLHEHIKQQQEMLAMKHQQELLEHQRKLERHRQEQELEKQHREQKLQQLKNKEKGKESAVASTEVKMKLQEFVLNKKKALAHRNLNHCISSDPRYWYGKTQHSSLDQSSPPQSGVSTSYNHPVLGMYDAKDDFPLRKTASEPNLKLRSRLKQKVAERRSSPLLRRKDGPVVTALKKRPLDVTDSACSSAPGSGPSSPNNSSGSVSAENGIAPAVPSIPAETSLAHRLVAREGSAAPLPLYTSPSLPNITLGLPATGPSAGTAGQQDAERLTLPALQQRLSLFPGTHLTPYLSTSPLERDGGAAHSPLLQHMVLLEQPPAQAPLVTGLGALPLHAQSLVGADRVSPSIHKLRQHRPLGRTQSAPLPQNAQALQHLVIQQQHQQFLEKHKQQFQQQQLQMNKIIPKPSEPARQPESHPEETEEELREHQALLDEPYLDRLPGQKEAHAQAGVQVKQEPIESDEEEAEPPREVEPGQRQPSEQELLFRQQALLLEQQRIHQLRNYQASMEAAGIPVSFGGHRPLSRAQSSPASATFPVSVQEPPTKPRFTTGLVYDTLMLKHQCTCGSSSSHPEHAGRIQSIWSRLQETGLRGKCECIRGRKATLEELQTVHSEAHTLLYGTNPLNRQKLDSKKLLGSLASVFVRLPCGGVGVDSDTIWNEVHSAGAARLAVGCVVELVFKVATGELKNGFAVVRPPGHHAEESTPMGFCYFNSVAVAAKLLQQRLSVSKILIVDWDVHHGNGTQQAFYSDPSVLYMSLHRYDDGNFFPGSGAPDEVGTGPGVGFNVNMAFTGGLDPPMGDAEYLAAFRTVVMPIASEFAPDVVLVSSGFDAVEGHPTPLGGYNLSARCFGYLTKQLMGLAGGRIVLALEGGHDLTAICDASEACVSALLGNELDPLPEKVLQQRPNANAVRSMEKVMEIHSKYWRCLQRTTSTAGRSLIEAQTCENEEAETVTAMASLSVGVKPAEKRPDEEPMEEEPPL

Turning to `CN1C(=O)C2CN(Cc3c2c2ccccc2n3Cc2ccc(C(=O)NO)cc2)C1=O` (stereo unspecified), the outcome in [1] was Active. The outcome in [2] was inactive. Also, the “inhibition (INH)” value in data set [3] is “Not Active”. The results for the Ki in data set [4], in [8] and in data set [9] were 1820 nM, 452 nM and 358 nM, respectively. In addition, the inhibition entry in [5], in data set [7] and in data set [11] was “Active” in each case. The figures for the Activity in data set [6] and in data set [10] were 50% and “Non-Toxic”, respectively.

Usually Ki stands for the dissociation constant of the complex between target and ligand, obtained from inhibition or displacement.

Source of the values: ChEMBL document CHEMBL4043295, “Marbostat-100 Defines a New Class of Potent and Selective Antiinflammatory and Antirheumatic Histone Deacetylase 6 Inhibitors” (J Med Chem, 2018).
